Legend:
Rattus norvegicus [1] = assay: Decrease in peripheral blood lymphocyte counts in femoral artery cannulated Lewis rat at 3 mg/kg, po after 12 hrs; assay type: functional
Procedure, shortened: (§1)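 Femoral artery cannulated Lewis rats (n = 3) given a single 3 mpk oral dose. PBL counts and plasma compound concentration sampled over time up to 72 h postdose. A repeat 3 mpk po challenge was given to the same animals.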

Rattus norvegicus [2] = assay: Decrease in peripheral blood lymphocyte counts in Lewis rat at 3 mg/kg, po after 24 hrs; assay type: functional
Procedure, shortened: (§2)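 Rat oral dose-titration at 1–30 mpk po. Peripheral blood lymphocyte counts and plasma compound concentrations determined 24 h postdose.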

[3] = Plasma concentration in femoral artery cannulated Lewis rat at 3 mg/kg, po after 48 hrs; assay type: ADME, organism-based; parameters: dose 3 mg/kg, route oral
Procedure, shortened: (§3)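 Femoral artery cannulated Lewis rats (n = 3) got a single 3 mpk oral dose. Compound plasma concentration (nM) was measured serially over time up to 72 h postdose. Peripheral blood lymphocyte counts were taken in parallel at the same time points. The same animals were later given a second 3 mpk oral dose.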

[4] = Plasma concentration in femoral artery cannulated Lewis rat at 3 mg/kg, po after 2 hrs; assay type: ADME, organism-based; parameters: dose 3 mg/kg, route oral; procedure, shortened: as §3
Rattus norvegicus [5] = assay: Decrease in peripheral blood lymphocyte counts in femoral artery cannulated Lewis rat at 3 mg/kg, po after 2 hrs; assay type: functional; procedure, shortened: as §1
[6] = Bioavailability in Beagle dog at 1 mg/kg, po and 0.5 mg/kg, iv; assay type: ADME, organism-based, Canis lupus familiaris; settings: in vivo
Procedure, shortened: (§4)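 Single-dose PK at 1.0 mpk po and 0.5 mpk iv. Plasma compound levels measured.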

[7] = target: Sphingosine 1-phosphate receptor 2 (Homo sapiens, UniProt O95136); assay: Displacement of [33P]sphingosine 1 phosphate from human S1P2 receptor expressed in CHO cells; assay type: cell-based
Rattus norvegicus [8] = assay: Decrease in peripheral blood lymphocyte counts in femoral artery cannulated Lewis rat at 3 mg/kg, po after 72 hrs; assay type: functional; procedure, shortened: as §1
Rattus norvegicus [9] = assay: Decrease in peripheral blood lymphocyte counts in Lewis rat at 30 mg/kg, po after 24 hrs; assay type: functional; procedure, shortened: as §2
Rattus norvegicus [10] = assay: Decrease in peripheral blood lymphocyte counts in Lewis rat at 1 mg/kg, po after 24 hrs; assay type: functional; procedure, shortened: as §2
[11] = Plasma concentration in femoral artery cannulated Lewis rat at 3 mg/kg, po after 16 hrs; assay type: ADME, organism-based; parameters: dose 3 mg/kg, route oral; procedure, shortened: as §3
[12] = target: T1, Sphingosine 1-phosphate receptor 1 (Homo sapiens, UniProt P21453); assay: Displacement of [33P]sphingosine 1 phosphate from human S1P1 receptor expressed in CHO cells; assay type: cell-based
Rattus norvegicus [13] = assay: Decrease in peripheral blood lymphocyte counts in femoral artery cannulated Lewis rat at 3 mg/kg, po after 24 hrs; assay type: functional; procedure, shortened: as §1
[14] = target: T1, Sphingosine 1-phosphate receptor 1; assay: Activity at human S1P1 receptor expressed in CHO cells by [35S]GTPgammaS binding assay; assay type: functional, cell-based
Procedure, shortened: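 Agonism measured as ligand-induced [35S]-GTPγS binding to membranes of CHO cells stably expressing the human S1P receptor.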

Rattus norvegicus [15] = assay: Decrease in peripheral blood lymphocyte counts in femoral artery cannulated Lewis rat at 3 mg/kg, po after 0.25 hrs; assay type: functional; procedure, shortened: as §1
Mus musculus = assay: Decrease in peripheral blood lymphocytes in po dosed mouse after 3 hrs; assay type: functional
Procedure, shortened: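 Compound given orally to mice. Peripheral blood lymphocyte counts taken 3 h after dosing, expressed as average percent decrease in n = 3 animals versus controls (n = 3). ED50 from dose-titration.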

[16] = target: Sphingosine 1-phosphate receptor 5 (Homo sapiens, UniProt Q9H228); assay: Displacement of [33P]sphingosine 1 phosphate from human S1P5 receptor expressed in CHO cells; assay type: cell-based
Procedure, shortened: (§5)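 Competition binding with [33P]-labeled S1P on membranes of CHO cells stably expressing each human S1P receptor. Values are the mean of n = 3 determinations.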

[17] = Plasma concentration in femoral artery cannulated Lewis rat at 3 mg/kg, po after 32 hrs; assay type: ADME, organism-based; parameters: dose 3 mg/kg, route oral; procedure, shortened: as §3
Rattus norvegicus [18] = assay: Decrease in peripheral blood lymphocyte counts in femoral artery cannulated Lewis rat at 3 mg/kg, po after 56 hrs; assay type: functional; procedure, shortened: as §1
[19] = Plasma concentration in femoral artery cannulated Lewis rat at 3 mg/kg, po after 72 hrs; assay type: ADME, organism-based; parameters: dose 3 mg/kg, route oral; procedure, shortened: as §3
[20] = Plasma concentration in femoral artery cannulated Lewis rat at 3 mg/kg, po after 6 hrs; assay type: ADME, organism-based; parameters: dose 3 mg/kg, route oral; procedure, shortened: as §3
[21] = target: Sphingosine 1-phosphate receptor 3 (Homo sapiens, UniProt Q99500); assay: Displacement of [33P]sphingosine 1 phosphate from human S1P3 receptor expressed in CHO cells; assay type: cell-based
Rattus norvegicus [22] = assay: Decrease in peripheral blood lymphocyte counts in femoral artery cannulated Lewis rat at 3 mg/kg, po after 48 hrs; assay type: functional; procedure, shortened: as §1
[23] = Plasma concentration in femoral artery cannulated Lewis rat at 3 mg/kg, po after 20 hrs; assay type: ADME, organism-based; parameters: dose 3 mg/kg, route oral; procedure, shortened: as §3
[24] = Half life in rhesus monkey at 1 mg/kg, po and 0.5 mg/kg, iv; settings: in vivo
[25] = Plasma concentration in Lewis rat at 10 mg/kg, po after 24 hrs; assay type: ADME, organism-based; parameters: dose 10 mg/kg, route oral; procedure, shortened: as §2
Canis familiaris = assay: Cmax in Beagle dog at 1 mg/kg, po and 0.5 mg/kg, iv; assay type: ADME, organism-based, Canis lupus familiaris; settings: in vivo; procedure, shortened: as §4
[26] = target: T2, Sphingosine 1-phosphate receptor 4 (Homo sapiens, UniProt O95977); assay: Displacement of [33P]sphingosine 1 phosphate from human S1P4 receptor expressed in CHO cells; assay type: cell-based; procedure, shortened: as §5
T2 sequence (O95977 whole entry): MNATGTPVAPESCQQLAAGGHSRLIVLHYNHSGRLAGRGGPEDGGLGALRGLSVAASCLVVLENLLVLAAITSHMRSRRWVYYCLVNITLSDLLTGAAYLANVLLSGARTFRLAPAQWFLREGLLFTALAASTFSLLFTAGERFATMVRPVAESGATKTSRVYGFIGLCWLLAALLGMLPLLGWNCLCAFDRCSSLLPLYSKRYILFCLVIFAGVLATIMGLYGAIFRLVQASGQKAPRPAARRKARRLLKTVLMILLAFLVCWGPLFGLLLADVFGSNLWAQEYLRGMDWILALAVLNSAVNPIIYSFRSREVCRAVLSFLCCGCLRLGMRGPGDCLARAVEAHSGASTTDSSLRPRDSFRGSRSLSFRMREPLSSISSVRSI

[27] = Volume of distribution at steady state in Beagle dog at 1 mg/kg, po and 0.5 mg/kg, iv; assay type: ADME, organism-based, Canis lupus familiaris; settings: in vivo, read-out: Vdss
[28] = Plasma concentration in femoral artery cannulated Lewis rat at 3 mg/kg, po after 0.25 hrs; assay type: ADME, organism-based; parameters: dose 3 mg/kg, route oral; procedure, shortened: as §1
Rattus norvegicus [29] = assay: Decrease in peripheral blood lymphocyte counts in Lewis rat at 10 mg/kg, po after 24 hrs; assay type: functional; procedure, shortened: as §2
[30] = Plasma concentration in femoral artery cannulated Lewis rat at 3 mg/kg, po after 0.5 hrs; assay type: ADME, organism-based; parameters: dose 3 mg/kg, route oral; procedure, shortened: as §1
[31] = Plasma concentration in Lewis rat at 3 mg/kg, po after 24 hrs; assay type: ADME, organism-based; parameters: dose 3 mg/kg, route oral; procedure, shortened: as §2
[32] = Plasma concentration in femoral artery cannulated Lewis rat at 3 mg/kg, po after 56 hrs; assay type: ADME, organism-based; parameters: dose 3 mg/kg, route oral; procedure, shortened: as §3
Rattus norvegicus [33] = assay: Decrease in peripheral blood lymphocyte counts in femoral artery cannulated Lewis rat at 3 mg/kg, po after 6 hrs; assay type: functional; procedure, shortened: as §1
Rattus norvegicus [34] = assay: Decrease in peripheral blood lymphocyte counts in femoral artery cannulated Lewis rat at 3 mg/kg, po after 20 hrs; assay type: functional; procedure, shortened: as §1
Rattus norvegicus [35] = assay: Decrease in peripheral blood lymphocyte counts in femoral artery cannulated Lewis rat at 3 mg/kg, po after 1 hr; assay type: functional; procedure, shortened: as §1
Rattus norvegicus [36] = assay: Decrease in peripheral blood lymphocyte counts in femoral artery cannulated Lewis rat at 3 mg/kg, po after 16 hrs; assay type: functional; procedure, shortened: as §1
Rattus norvegicus [37] = assay: Decrease in peripheral blood lymphocyte counts in femoral artery cannulated Lewis rat at 3 mg/kg, po after 8 hrs; assay type: functional; procedure, shortened: as §1

T1 sequence (P21453 whole entry): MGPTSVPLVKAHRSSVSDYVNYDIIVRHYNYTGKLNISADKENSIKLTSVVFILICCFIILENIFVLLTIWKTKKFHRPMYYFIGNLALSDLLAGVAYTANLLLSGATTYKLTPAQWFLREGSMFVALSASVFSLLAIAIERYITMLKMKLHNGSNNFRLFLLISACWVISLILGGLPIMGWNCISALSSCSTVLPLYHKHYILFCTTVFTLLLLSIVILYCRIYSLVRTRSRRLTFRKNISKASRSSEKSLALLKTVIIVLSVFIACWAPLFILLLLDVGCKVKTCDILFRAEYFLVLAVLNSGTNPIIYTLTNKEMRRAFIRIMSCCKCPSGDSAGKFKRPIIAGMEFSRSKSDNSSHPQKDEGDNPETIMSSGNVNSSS
Sequence of Sphingosine 1-phosphate receptor 3 (Q99500 whole entry): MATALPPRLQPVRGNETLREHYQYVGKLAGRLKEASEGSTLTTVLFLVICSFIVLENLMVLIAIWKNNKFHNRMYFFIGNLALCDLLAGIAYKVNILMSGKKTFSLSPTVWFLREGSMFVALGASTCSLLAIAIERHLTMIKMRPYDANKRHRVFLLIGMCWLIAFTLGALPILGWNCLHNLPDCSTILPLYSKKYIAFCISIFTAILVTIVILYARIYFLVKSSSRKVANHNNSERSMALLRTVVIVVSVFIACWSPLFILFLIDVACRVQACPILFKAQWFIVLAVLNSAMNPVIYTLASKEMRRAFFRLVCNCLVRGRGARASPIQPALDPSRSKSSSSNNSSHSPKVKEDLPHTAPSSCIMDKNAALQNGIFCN
Sequence of Sphingosine 1-phosphate receptor 2 (O95136 whole entry): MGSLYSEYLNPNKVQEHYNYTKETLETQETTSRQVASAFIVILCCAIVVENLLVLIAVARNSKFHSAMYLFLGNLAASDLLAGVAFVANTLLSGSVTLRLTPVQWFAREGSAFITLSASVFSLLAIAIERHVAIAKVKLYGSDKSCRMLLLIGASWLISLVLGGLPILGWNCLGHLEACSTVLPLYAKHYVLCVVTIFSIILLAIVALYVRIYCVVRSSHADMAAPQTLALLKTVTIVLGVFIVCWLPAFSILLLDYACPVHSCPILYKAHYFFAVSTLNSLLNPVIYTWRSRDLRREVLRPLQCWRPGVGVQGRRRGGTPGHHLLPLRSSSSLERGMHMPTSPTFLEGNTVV
Sequence of Sphingosine 1-phosphate receptor 5 (Q9H228 whole entry): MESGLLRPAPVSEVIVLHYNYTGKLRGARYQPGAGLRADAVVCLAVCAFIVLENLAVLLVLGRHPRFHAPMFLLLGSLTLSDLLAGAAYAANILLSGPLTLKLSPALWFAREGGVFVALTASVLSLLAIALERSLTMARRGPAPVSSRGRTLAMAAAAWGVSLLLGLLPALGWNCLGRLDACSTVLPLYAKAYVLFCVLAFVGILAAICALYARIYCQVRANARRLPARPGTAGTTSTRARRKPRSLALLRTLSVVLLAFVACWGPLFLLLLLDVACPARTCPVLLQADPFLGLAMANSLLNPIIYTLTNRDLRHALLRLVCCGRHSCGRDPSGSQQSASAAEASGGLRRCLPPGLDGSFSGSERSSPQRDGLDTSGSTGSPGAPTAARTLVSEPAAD

SMILES: O=C(O)C1CN(Cc2ccc(OCc3cc(-c4ccccc4)c(C(F)(F)F)s3)cc2)C1
- Activity (Rattus norvegicus [1]): 1530 µL⁻¹
- Activity (Rattus norvegicus [2]): 1530 µL⁻¹
- concentration at 48 h [3]: 13 nM
- concentration at 2 h [4]: 310 nM
- Activity (Rattus norvegicus [5]): 1770 µL⁻¹
- bioavailability [6]: 66%
- IC50 [7]: > 10000 nM
- Activity (Rattus norvegicus [8]): 7000 µL⁻¹
- Activity (Rattus norvegicus [9]): 1430 µL⁻¹
- Activity (Rattus norvegicus [10]): 2230 µL⁻¹
- concentration at 16 h [11]: 170 nM
- IC50 [12]: 1.2 nM (antagonist)
- Activity (Rattus norvegicus [13]): 1570 µL⁻¹
- EC50 [14]: 0.5 nM (agonist)
- Activity (Rattus norvegicus [15]): 4400 µL⁻¹
- ED50 (Mus musculus): 0.44 mg/kg
- IC50 [16]: 23 nM (antagonist)
- concentration at 32 h [17]: 34 nM
- Activity (Rattus norvegicus [18]): 4270 µL⁻¹
- concentration at 72 h [19]: 8 nM
- concentration at 6 h [20]: 380 nM
- IC50 [21]: 530 nM (antagonist)
- Activity (Rattus norvegicus [22]): 4000 µL⁻¹
- concentration at 20 h [23]: 150 nM
- half-life [24]: 12.5 h
- concentration at 24 h [25]: 370 nM
- Cmax (Canis familiaris): 1300 nM
- IC50 [26]: 1600 nM (antagonist)
- Vd [27]: 1.6 L/kg
- concentration at 0.25 h [28]: 72 nM
- Activity (Rattus norvegicus [29]): 1530 µL⁻¹
- concentration at 0.5 h [30]: 200 nM
- concentration at 24 h [31]: 95 nM
- concentration at 56 h [32]: 10 nM
- Activity (Rattus norvegicus [33]): 1330 µL⁻¹
- Activity (Rattus norvegicus [34]): 1530 µL⁻¹
- Activity (Rattus norvegicus [35]): 3330 µL⁻¹
- Activity (Rattus norvegicus [36]): 1600 µL⁻¹
- Activity (Rattus norvegicus [37]): 1470 µL⁻¹
